The list is not random: actives were taken first. Their share in the collection is about 6.4%.
HUVEC prolif 384 = blocks proliferation of human endothelial cells | HUVEC proliferation, CellTiter-Glo luminescence, 72 h; hits give low values | AID 648 | 86,000 compounds, 1.1% hits | viability, % at 10 µM (by protocol);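 active = viability at or below 30%; inactive = viability above 30%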
Fibroblast inh = blocks proliferation of human lung fibroblasts; 85,000 compounds, 1.1% hits; LL 47 human lung fibroblast viability, ATP luminescence; hits give low values; viability, % at 10 µM;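 active = viability at or below 50% in the single dose screen; inactive = viability above 50%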;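 also: compound exposure lasted 72 h before the ATP readout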
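material = human LL 47 lung fibroblast cells | dosing = compounds added from tenfold dosing solution, 0.1% DMSO final | timing = overnight cell rest, 72 h compound treatment at 37 °C | measured by = CellTiter-Glo luminescence measuring cellular ATP | evaluation = % viability versus median cells-only luminescence | control set = cell-only wells, no compound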
Jurkat viability = cytotoxicity toward Jurkat cells | Jurkat E6.1 viability, ATP luminescence, 48 h | inhibition, % at 4 µM | 56,000 compounds, 1.2% hits | AID 463;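 active = inhibition above the mean inhibition of all tested compounds plus 3 SD, cut at about 28% in these data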
H69AR growth 86K = blocks growth of human H69AR lung tumor cells | 85,000 compounds, 6% hits | viability, % at 10 µM | H69AR lung tumor viability, ATP luminescence, 72 h; hits give low values | AID 598;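 active = viability at or below 40%; inactive = viability above 40%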;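 also: multidrug resistant small cell line overexpressing MRP-1 efflux transporter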
Of the large screens only hits and unclear results are named; the others gave an inactive call.

COc1cc(CN2C(=O)C(NC(=O)c3ccco3)(C(F)(F)F)C3=C2CC(C)(C)CC3=O)cc(OC)c1 (configuration not stated)	none (no result: Jurkat viability)
CCOC(=O)c1sc(N)c(C#N)c1COC(=O)CNC(=O)c1ccccc1	none
C=CCSC1=N/C(=C\c2ccc(C)o2)C(=O)S1	none (no result: Jurkat viability)
N#CC1=C(N)Oc2cc(Nc3ccccc3)ccc2C1c1ccncc1 (configuration not stated)	HUVEC prolif 384 3.1, H69AR growth 86K 14.2 (no result: Jurkat viability)
COc1cc2cc(C(c3nnnn3C3CCCCC3)N(C)C3CCCCC3)c(=O)[nH]c2cc1OC (configuration not stated)	none
CC1CCN(C(=O)CCc2ccc(S(=O)(=O)NC(C)C)cc2)CC1	none (no result: Jurkat viability)
CCOC(=O)N1CCN(C(=O)CSc2cc(C)nc3c(-c4ccccc4OC)c(C)nn23)CC1	H69AR growth 86K 38.6
Cc1ccc2[nH]c3c(N4CCN(Cc5ccc6c(c5)OCO6)CC4)ncnc3c2c1	none (no result: Jurkat viability)
O=C(c1ccc(Cl)cc1)c1ccc(CN2C(=O)c3ccccc3C2=O)o1	none (no result: Jurkat viability)
C=CCOc1ccccc1/C=c1\sc2nc(=O)c(C)nn2c1=O	H69AR growth 86K 32.9
CCCCCOC(=O)Cn1c(SCC(=O)Nc2ccccc2)nc2c1c(=O)[nH]c(=O)n2C	H69AR growth 86K 32
O=C(c1ccccc1Cl)N1CCNCC1	none (no result: Jurkat viability)
CC1(C)CC(=O)C2=C(C1)c1c(ccc3ccccc13)NC2c1ccc(Br)o1 (configuration not stated)	H69AR growth 86K 33.1 (no result: Jurkat viability)
CO/N=C/NC(=O)NOCc1ccc(Cl)cc1Cl	none (no result: Jurkat viability)
Cc1ccc(/C=C2/SC(=S)N(CC(=O)Nc3ncc(Cc4ccc(C)cc4)s3)C2=O)cc1	H69AR growth 86K 4.0 (no result: Jurkat viability)
Oc1ccc(-c2nc(-c3ccc(O)c(O)c3)cs2)cc1	Fibroblast inh 46.5, Jurkat viability 96.8, H69AR growth 86K 12.5
CCNc1ccc(Br)cc(C(=O)/C=C/c2ccccc2Cl)c1=O	HUVEC prolif 384 7.6, Fibroblast inh 40, H69AR growth 86K 2.0 (no result: Jurkat viability)
N#CC1=C(N)Oc2cc(N)ccc2C1c1ccc(F)cc1 (configuration not stated)	H69AR growth 86K 14.3 (no result: Jurkat viability)
Cc1sc2ncnc(Nc3ccccc3)c2c1C	none (no result: Jurkat viability)
O=C(O)c1oc2ccc(Br)cc2c1-n1cccc1	none
Cc1ccc(C)c(N2CCN(C(=O)c3cc(S(=O)(=O)N4CCOCC4)ccc3F)CC2)c1	none
Oc1ccc(CN2CCN(c3ccccc3)CC2)c2cccnc12	Fibroblast inh 26, H69AR growth 86K 23 (no result: Jurkat viability)
O=C(Nc1ccc(N2CCOCC2)cc1)c1ccc(Cl)nc1	none (no result: Jurkat viability)
COC(=O)C1=C(Nc2ccc(C)cc2)C=C(C)C(C(=O)OC)C1c1ccc(OC)cc1 (configuration not stated)	H69AR growth 86K 23.9 (no result: Jurkat viability)
C=CCn1c(SCC(=O)Nc2ccc(C(=O)OCC)cc2)nnc1-c1sc(N)nc1C	H69AR growth 86K 39.5
Cc1cccc(-c2noc(CCCC(=O)N3CCOCC3)n2)c1	none (no result: Jurkat viability)
CSc1cc(-c2ccccc2)n(Cc2ccccc2Cl)c(=O)c1C#N	H69AR growth 86K 4.8 (no result: Jurkat viability)
Cc1nc(C)c(-c2csc(Nc3cccnc3)n2)s1	Fibroblast inh 30.9
Oc1ccc(CN2CCc3ccccc3C2)c2cccnc12	Fibroblast inh 13, H69AR growth 86K 38 (no result: Jurkat viability)
N#C/C(=C\c1ccc(-c2cccc(Cl)c2)o1)C(=O)Nc1cccc2cccnc12	H69AR growth 86K 14.6 (no result: Jurkat viability)
COc1cccc(/C=C2\C(=O)C(=O)c3ccccc32)c1	H69AR growth 86K 5.3 (no result: Jurkat viability)
COc1ccc(-c2nc(SC)n(S(=O)(=O)c3ccccc3)n2)cc1	none
COc1ccc(OC)c(N(CC(=O)Nc2cccnc2)S(=O)(=O)c2ccc(C)cc2)c1	H69AR growth 86K 17.8 (no result: Jurkat viability)
O=C(N/C=N/OCc1ccc(Cl)cc1Cl)NOCc1c(Cl)cccc1Cl	H69AR growth 86K 11.2 (no result: Jurkat viability)
COCCNC(=O)C(c1ccccc1C)N(C(=O)Cn1nnc2ccccc21)c1cccnc1 (configuration not stated)	none (no result: Jurkat viability)
Oc1ccc(N2CCN(C(c3ccccn3)c3nnnn3C3CCCC3)CC2)cc1 (configuration not stated)	none (no result: Jurkat viability)
CCN(c1cccc(C)c1)c1nc2ccsc2c(=O)s1	none (no result: Jurkat viability)
Cc1ccc(NC(=O)CCc2c(C)nc3ncnn3c2C)nc1	none
CC(C)CNC(=O)c1c(N)n(/N=C/c2cccnc2)c2nc3ccccc3nc12	none (no result: Jurkat viability)
COc1cccc(N2CCN(c3ncnc4c3[nH]c3ccc(F)cc34)CC2C)c1 (configuration not stated)	HUVEC prolif 384 2.3, Fibroblast inh 1.9, H69AR growth 86K 4.0 (no result: Jurkat viability)
c1ccc(CN2CCN(c3ncnc4c3[nH]c3ccccc34)CC2)cc1	none (no result: Jurkat viability)
COc1ccc(OCCCC(=O)NCC(C)C)cc1	none (no result: Jurkat viability)
COc1ccc(-c2c/c(=N\c3nc(-c4ccccc4)c(C)s3)c3ccccc3o2)cc1O	Fibroblast inh 40, H69AR growth 86K 31 (no result: Jurkat viability)
COC(=O)C(NC(C)=O)(Nc1nc(C)cs1)C(F)(F)F (configuration not stated)	none (no result: Jurkat viability)
O=C(Nc1ccc(Br)cc1)c1ccc(N2C(=O)C3CC=C(Cl)CC3C2=O)cc1 (configuration not stated)	H69AR growth 86K 25.4 (no result: Jurkat viability)
Nc1nnnn1/N=C/c1ccc(O)cc1	none (no result: Jurkat viability)
COc1cc(C2C(C#N)=C(N)Oc3cc(N)ccc32)cc(OC)c1OC (configuration not stated)	H69AR growth 86K 28.8 (no result: Jurkat viability)
COc1ccccc1N1CCN(c2nc(C)nc3c2oc2ccccc23)CC1	Jurkat viability 76.8
Cc1[nH]nc(-c2ccc(O)cc2O)c1Oc1ccccc1	H69AR growth 86K 36 (no result: Jurkat viability)
CS(=O)(=O)c1ccc2nc(NC(=O)c3ccco3)sc2c1	none (no result: HUVEC prolif 384, Fibroblast inh, H69AR growth 86K)
CCCNc1nc2c(c(=O)n(C)c(=O)n2C)n1Cc1cccc(C)c1	Jurkat viability 59.1
COc1ccccc1-c1nnc2sc(-c3ccc(N(C)C)cc3)nn12	Jurkat viability 99.2 (no result: HUVEC prolif 384, Fibroblast inh, H69AR growth 86K)
CC1=C(C(=O)OC2CCCC2)C(c2ccc(C)o2)C2=C(CC(c3cccs3)CC2=O)N1 (configuration not stated)	H69AR growth 86K 35
CCOc1cccc(C(=O)Nc2ccc(N(CC)CC)cc2)c1	H69AR growth 86K 20
Cc1ccc2[nH]c(C(=O)O)c(-c3ccccc3)c2c1	none
Nn1c(SCC(=O)Nc2ccc(S(=O)(=O)N3CCCC3)cc2)nnc1C(F)(F)F	none
COc1ccc(OC)c(S(=O)(=O)Nc2cc(Cl)cc(Cl)c2)c1	none
COc1ccc(-c2cn3c(C)c(C(=O)Nc4cccc(NC(C)=O)c4)sc3n2)cc1	HUVEC prolif 384 23, H69AR growth 86K 26
Cc1cc2nc(C3CCCN(C(=O)NCc4ccccc4)C3)[nH]c2cc1C (configuration not stated)	none (no result: Jurkat viability)
O=C(Oc1c(Cl)cc(Cl)c2cccnc12)c1cccs1	H69AR growth 86K 27.4 (no result: Jurkat viability)
COc1ccccc1-c1nnc2sc(-c3cc4ccccc4o3)nn12	Fibroblast inh 48.7, Jurkat viability 86.7, H69AR growth 86K 31.2
Cc1cc(S(=O)(=O)N2CCC(NC(=O)C34CC5CC(CC(C5)C3)C4)CC2)ccc1-n1cnnn1	none
O=S(=O)(/C=C/c1ccccc1)Oc1ccccc1	H69AR growth 86K 7.4 (no result: Jurkat viability)
Cc1cc2c(c(Sc3ccccc3)n1)C(=O)OC2	none
COc1ccc(-c2c3c(=O)n(C)c(=O)n(C)c3c3nnc4ccccc4n23)cc1	none
COc1cccc2[nH]c3c(N4CCN(Cc5ccc6c(c5)OCO6)CC4)ncnc3c12	H69AR growth 86K 39.8
N#CC1=C(N)OC2=C(C(=O)CCC2)C1c1ccncc1 (configuration not stated)	none
COc1cc(SC)ccc1C(=O)Nc1ccc2c(c1)CCN2S(C)(=O)=O	none
